One experiment concerns A549. Briefly: Inhibition of A549 cancer cell proliferation. It counts as functional, cell-based. As to conditions: Homo sapiens. A digest of the protocol: (§1)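 Cytotoxicity measured by sulforhodamine B (SRB) assay following NCI protocols. Human tumour cell lines: A 549 (non-small cell lung, from NCI), Col 1 (human colon carcinoma, from University of Illinois at Chicago surgical oncology), HL-60 (myeloid leukaemia, from ATCC) and HepG2 (hepatocarcinoma, from ATCC).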

The target in experiment [1] is Cyclin-dependent kinase 2 (Homo sapiens, UniProt P24941). Briefly: Inhibition of Cyclin-dependent kinase 2 (CDK2/cyclin A).
The test system of another experiment is COLO1. Kind of experiment: Inhibition of Col1 cancer cell proliferation. The experiment is classed as functional, cell-based, Homo sapiens. The method, boiled down: as §1
For experiment [2], the target named is Cyclin-dependent kinase 4 (Homo sapiens, UniProt P11802). Kind of experiment: Inhibition of Cyclin-dependent kinase 4 (CDK4/cyclin Dl).
The test system of a further experiment is HL-60. Kind of experiment: Inhibition of HL60 cancer cell proliferation. It counts as functional, cell-based, Homo sapiens. The method, boiled down:
as §1

A further experiment concerns HepG2. Briefly: Inhibition of HepG2 cancer cell proliferation. It counts as functional, cell-based. Conditions: Homo sapiens. The method, boiled down:
as §1

The mark [3] stands for this setting: Homo sapiens, COLO1, read-out: IC50.
Setting [4] is: Homo sapiens, HL-60, read-out: IC50.

Converted amounts (≈) assume the structure as drawn.

Cyclin-dependent kinase 4, sequence (P11802 whole entry): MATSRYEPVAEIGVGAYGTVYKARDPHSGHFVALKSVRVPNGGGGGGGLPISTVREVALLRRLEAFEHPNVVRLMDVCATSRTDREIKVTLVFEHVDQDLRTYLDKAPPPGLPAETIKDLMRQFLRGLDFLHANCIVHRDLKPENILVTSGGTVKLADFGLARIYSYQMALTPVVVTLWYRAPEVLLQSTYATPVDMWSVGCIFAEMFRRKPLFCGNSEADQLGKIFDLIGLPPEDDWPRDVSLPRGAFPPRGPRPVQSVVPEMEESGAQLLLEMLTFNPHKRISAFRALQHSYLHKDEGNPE

In general, IC50 refers to the concentration that inhibits the measured activity by half. In the case of `Cc1nc2c(s1)C(=O)C=C(Nc1ccc(O)cc1)C2=O`, the IC50 in the experiment on A549 was 0.7 µg/mL (≈ 2.44 µM); in experiment [1] it was > 200 µM; in the experiment on COLO1 (setting [3]), 1.85 µg/mL (≈ 6.46 µM); in experiment [2], 6.7 µM; in the experiment with HL-60 (setting [4]), 0.26 µg/mL (≈ 0.908 µM); with HepG2 it was 1.36 µg/mL (≈ 4.75 µM).

`Cc1nc2c(s1)C(=O)C=C(Nc1ccc(Br)cc1)C2=O`: the concentration for half-maximal inhibition (IC50) in the experiment on A549 was 3.6 µg/mL (≈ 10.3 µM); in experiment [1], > 200 µM; in the experiment on COLO1 (setting [3]), 6.57 µg/mL (≈ 18.8 µM); in experiment [2], 6.7 µM; with HL-60 (setting [4]), 0.28 µg/mL (≈ 0.802 µM); with HepG2, 2.78 µg/mL (≈ 7.96 µM).

Take `Cc1nc2c(s1)C(=O)C=C(Nc1ccc(I)cc1)C2=O`: the IC50 with A549 was 2.08 µg/mL (≈ 5.25 µM); in experiment [1], > 200 µM; with COLO1 (setting [3]), 2.08 µg/mL (≈ 5.25 µM); in experiment [2], 3 µM; with HL-60 (setting [4]), 0.24 µg/mL (≈ 0.606 µM); in the experiment with HepG2, 1.95 µg/mL (≈ 4.92 µM).

Regarding `COc1ccc(NC2=CC(=O)c3sc(C)nc3C2=O)cc1`, the IC50 in the experiment with A549 was 1.65 µg/mL (≈ 5.49 µM); in experiment [1], > 200 µM; in the experiment with COLO1 (setting [3]), 2.01 µg/mL (≈ 6.69 µM); in experiment [2], 5.6 µM; in the experiment on HL-60 (setting [4]), 0.27 µg/mL (≈ 0.899 µM); in the experiment on HepG2 it was 1.39 µg/mL (≈ 4.63 µM).

As to `Cc1ccc(NC2=CC(=O)c3sc(C)nc3C2=O)cc1`, the IC50 is 0.61 µg/mL (≈ 2.15 µM) in the experiment on A549; > 200 µM in experiment [1]; 1.08 µg/mL (≈ 3.8 µM) in the experiment with COLO1 (setting [3]); 6 µM in experiment [2]; 0.3 µg/mL (≈ 1.06 µM) with HL-60 (setting [4]).

As to `Cc1nc2c(s1)C(=O)C=C(Nc1ccccc1)C2=O`, the half-maximal inhibitory concentration (IC50) with A549 was 0.64 µg/mL (≈ 2.37 µM); in experiment [1], > 200 µM; with COLO1 (setting [3]) it was 1.93 µg/mL (≈ 7.14 µM); in experiment [2] it was 6 µM; in the experiment with HL-60 (setting [4]), 0.28 µg/mL (≈ 1.04 µM); in the experiment on HepG2, 1.3 µg/mL (≈ 4.81 µM).

For `Cc1nc2c(s1)C(=O)C=C(Nc1ccc(Cl)cc1)C2=O`, the IC50 is 3.6 µg/mL (≈ 11.8 µM) in the experiment on A549; > 200 µM in experiment [1]; 20 µg/mL (≈ 65.6 µM) in the experiment on COLO1 (setting [3]); 7 µM in experiment [2]; 0.33 µg/mL (≈ 1.08 µM) in the experiment on HL-60 (setting [4]); 3.23 µg/mL (≈ 10.6 µM) in the experiment on HepG2.

Consider `Cc1nc2c(s1)C(=O)C=C(Nc1ccc(F)cc1)C2=O`, for which the half-inhibitory concentration (IC50) was 1.69 µg/mL (≈ 5.86 µM) in the experiment with A549; > 200 µM in experiment [1]; 1.94 µg/mL (≈ 6.73 µM) in the experiment on COLO1 (setting [3]); 6.3 µM in experiment [2]; 0.23 µg/mL (≈ 0.798 µM) with HL-60 (setting [4]); 1.51 µg/mL (≈ 5.24 µM) in the experiment on HepG2.

Take `CCOc1ccc(NC2=CC(=O)c3sc(C)nc3C2=O)cc1`: the IC50 with A549 was 1.76 µg/mL (≈ 5.6 µM); in experiment [1] it was > 200 µM; in the experiment with COLO1 (setting [3]), 2.09 µg/mL (≈ 6.65 µM); in experiment [2], 20 µM; with HL-60 (setting [4]), 0.29 µg/mL (≈ 0.922 µM); in the experiment with HepG2, 1.53 µg/mL (≈ 4.87 µM).

On to `Cn1cnc2c(NCc3ccccc3)nc(NCCO)nc21` [OLOMOUCINE], for which the 50% inhibitory concentration (IC50) in the experiment with A549 turned out to be 57 µg/mL (≈ 191 µM); in the experiment on COLO1 (setting [3]) it was 87 µg/mL (≈ 292 µM); in the experiment on HL-60 (setting [4]), 50 µg/mL (≈ 168 µM).

As to CISPLATIN, the IC50 with COLO1 (colo1) turned out to be 1.38 µg/mL; in the experiment with HL-60 (hl-60), 0.7 µg/mL.

For the origin of these results see ChEMBL document CHEMBL1133408, “5-Arylamino-2-methyl-4,7-dioxobenzothiazoles as inhibitors of cyclin-dependent kinase 4 and cytotoxic agents” (Bioorg Med Chem Lett, 2000).
